From ChEMBL document CHEMBL1806459, “Discovery of N-(1-ethylpropyl)-[3-methoxy-5-(2-methoxy-4-trifluoromethoxyphenyl)-6-methyl-pyrazin-2-yl]amine 59 (NGD 98-2): an orally active corticotropin releasing factor-1 (CRF-1) receptor antagonist” (J Med Chem, 2011) come the findings set out here.

pKi: −log10 of the molar value. ≈ marks a conversion by molar mass, not a printed value. Calls of active or inactive are those of the source.

The nature of data set [1]: Ratio of drug level in brain to plasma of rat at 3 mg/kg, iv. Details: dose 3 mg/kg, route intravenous. The data set is classed as ADME, organism-based. The settings on record: read-out: BPR. In short, it runs like this:
(§1)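 Rat pharmacokinetics: compounds given iv (1 or 3 mg/kg) and po (5 or 10 mg/kg) in 2% Vitamin E TPGS (tocopheryl polyethylene glycol 1000 succinate). Plasma sampled over 24 h for Cmax, Tmax, AUC0–24 h, T1/2, clearance, Vss and oral bioavailability. Brain to plasma ratio also measured.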

Data set [2] is described as follows: Ratio of drug level in brain to plasma of rat at 5 mg/kg, po. It is filed as ADME, organism-based. The following applies: read-out: BPR. On the set-up: dose 5 mg/kg, route oral. The method, boiled down: as §1
The target in data set [3] is T1, Corticotropin-releasing factor receptor 1 (Homo sapiens, UniProt P34998).
T1 sequence (P34998 whole entry): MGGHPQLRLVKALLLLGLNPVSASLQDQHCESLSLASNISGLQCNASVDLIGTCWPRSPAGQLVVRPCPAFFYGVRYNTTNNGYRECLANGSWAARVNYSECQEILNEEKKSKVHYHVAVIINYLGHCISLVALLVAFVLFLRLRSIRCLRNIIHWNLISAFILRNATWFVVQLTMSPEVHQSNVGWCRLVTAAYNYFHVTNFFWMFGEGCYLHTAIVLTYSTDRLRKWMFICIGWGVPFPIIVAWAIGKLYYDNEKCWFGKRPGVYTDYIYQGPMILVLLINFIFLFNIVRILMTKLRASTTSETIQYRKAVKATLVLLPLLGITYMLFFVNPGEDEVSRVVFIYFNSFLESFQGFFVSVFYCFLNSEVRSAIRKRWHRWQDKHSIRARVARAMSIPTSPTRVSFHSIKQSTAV
The experiment in a line: Displacement of [125I]-sauvagine from human CRF-1 receptor expressed in human IMR-32 cells after 2 hrs by scintillation counting. It is filed as cell-based. The method, boiled down:
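Competition binding against 125I-sauvagine on membrane preparations from IMR-32 human neuroblastoma cells, which express CRF-1 endogenously. Modified from a published method.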

Data set [4] in a line: Half life in human microsomes. The data set is classed as ADME, Microsome. The method, boiled down: (§2)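 Stability in human or rat liver microsomes; half-life (T1/2, min) of compound turnover reported.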
Data set [5] is described as follows: Half life in rat microsomes. The data set is classed as ADME, Microsome. In short, it runs like this:
as §2

Data set [6] can be described thus: Cmax in rat at 3 mg/kg, iv. On the set-up: dose 3 mg/kg, route intravenous. The data set is classed as ADME, organism-based. The following applies: in vivo. The method, boiled down: (§3)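 Rat PK, intravenous arm of a paired iv/po study. Dosed in 2% Vitamin E TPGS (tocopheryl polyethylene glycol 1000 succinate). Parameters derived from plasma: Cmax, AUC0–24 h, terminal T1/2.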

The nature of data set [7]: Cmax in rat at 5 mg/kg, po. It is filed as ADME, organism-based. Details: dose 5 mg/kg, route oral. The settings on record: in vivo.
A short description of data set [8]: AUC (0 to 24 hrs) in rat at 3 mg/kg, iv. The following applies: plasma. It is filed as ADME, organism-based. On the set-up: time < 24 hr, dose 3 mg/kg, route intravenous. The method, boiled down:
as §3

Data set [9] in a line: AUC (0 to 24 hrs) in rat at 5 mg/kg, po. It is filed as ADME, organism-based. Details: time < 24 hr, dose 5 mg/kg, route oral. The following applies: plasma.
The nature of data set [10]: Tmax in rat at 3 mg/kg, iv. It is filed as ADME, organism-based. Details: dose 3 mg/kg, route intravenous. The following applies: in vivo. In short, it runs like this: as §1
Data set [11] is described as follows: Tmax in rat at 5 mg/kg, po. It is filed as ADME, organism-based. Details: dose 5 mg/kg, route oral. The settings on record: in vivo. The method, boiled down: as §1
Data set [12] is described as follows: Half life in rat at 3 mg/kg, iv. Details: dose 3 mg/kg, route intravenous. The following applies: in vivo. The data set is classed as ADME, organism-based. In short, it runs like this: as §3
Data set [13] can be described thus: Half life in rat at 5 mg/kg, po. It is filed as ADME, organism-based. Details: dose 5 mg/kg, route oral. The settings on record: in vivo.
The nature of data set [14]: Clearance in rat at 3 mg/kg, iv. The following applies: in vivo. On the set-up: dose 3 mg/kg, route intravenous. The data set is classed as ADME, organism-based. The method, boiled down:
(§4)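 Rat PK with paired iv and oral dosing, vehicle 2% Vitamin E TPGS. Clearance and Vss from the iv arm; oral bioavailability F from comparing exposure after oral and iv doses.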

The nature of data set [15]: Clearance in rat at 5 mg/kg, po. The data set is classed as ADME, organism-based. Details: dose 5 mg/kg, route oral. The settings on record: in vivo.
Data set [16] in a line: Volume of distribution at steady state in rat at 3 mg/kg, iv. It is filed as ADME, organism-based. On the set-up: dose 3 mg/kg, route intravenous. The following applies: in vivo, read-out: Vdss. In short, it runs like this:
as §1

Data set [17] concerns Rattus norvegicus. The experiment in a line: Volume of distribution at steady state in rat at 5 mg/kg, po. The data set is classed as ADME, organism-based. On the set-up: dose 5 mg/kg, route oral. The settings on record: in vivo. In short, it runs like this:
as §1

A short description of data set [18]: Bioavailability in rat at 3 mg/kg, […]. The settings on record: in vivo. The data set is classed as ADME, organism-based. The method, boiled down: as §4
The nature of data set [19]: Oral bioavailability in rat at 5 mg/kg. The following applies: in vivo. It is filed as ADME, organism-based. In short, it runs like this:
as §1

Data set [20] has as its target Corticotropin-releasing factor receptor 1 (Rattus norvegicus, UniProt P35353). The experiment in a line: Displacement of [125I]-sauvagine from rat CRF-1 receptor expressed in rat cortical membrane after 2 hrs by scintillation counting. The data set is classed as cell membranes. In short, it runs like this: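 Displacement of [125I]-sauvagine binding from rat cortical membrane homogenate with increasing compound concentrations; Ki derived.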
(In general: Loss of bound radioactivity is the signal in a displacement assay; it reports binding, not function.)

Data set [21] deals with Rattus norvegicus. Description: Decrease in restrained-stress induced ATCH release in plasma of Sprague-Dawley rat at 10 mg/kg, po pretreated with compound for 1 hr by radioimmunoassay. It is filed as functional, organism-based. Details: dose 10 mg/kg. In short, it runs like this: (§5)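 Rats were dosed orally 1 h before a 10 min period of physical restraint, across a 1–30 mg/kg range. The read-out was plasma ACTH, compared against vehicle-treated stressed and unstressed rats.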

The test system of data set [22] is Rattus norvegicus. The experiment in a line: Decrease in restrained-stress induced ATCH release in plasma of Sprague-Dawley rat at 3 mg/kg, po pretreated with compound for 1 hr by radioimmunoassay. It is filed as functional, organism-based. On the set-up: dose 3 mg/kg. The method, boiled down: as §5
Data set [23] relates to Rattus norvegicus. The experiment in a line: Antihyperlocomotion activity in Wistar rat assessed as decrease in CRF-induced hyperlocomotion at 10 mg/kg, po administered 1 hr before CRF challenge measured after 1 hr. Details: dose 10 mg/kg. It is filed as functional, organism-based. In short, it runs like this:
(§6)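 Oral dosing in rats 1 h before an ICV CRF challenge of 0.3 μg, across a 1–30 mg/kg range. The read-out was locomotor movement time, compared against TPGS-vehicle rats given CRF and rats given vehicle without CRF.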

The test system of data set [24] is Rattus norvegicus. The experiment in a line: Antihyperlocomotion activity in Wistar rat assessed as decrease in CRF-induced hyperlocomotion at 3 mg/kg, po administered 1 hr before CRF challenge measured after 1 hr. It is filed as functional, organism-based. On the set-up: dose 3 mg/kg. The method, boiled down:
as §6

For data set [25], the system named is Rattus norvegicus. The experiment in a line: Ex vivo CRF-1 receptor occupancy in po dosed rat cortical homogenate assessed as inhibition of [I125]-sauvagine binding pretreated for 3 hrs. The data set is classed as functional, organism-based. In short, it runs like this:
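Rats dosed orally at 1, 3 and 10 mg/kg; cortex taken at 3 h for ex vivo binding. Specific [125I]-sauvagine binding compared with vehicle-treated rats to give ex vivo ID50.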

Data set [26] can be described thus: Oral bioavailability in rat. The data set is classed as ADME, organism-based. The settings on record: in vivo. In short, it runs like this: as §1
Data set [27] in a line: Drug uptake in rat adipose tissue assessed as radioactivity of labeled compound. The following applies: in vivo. It is filed as ADME, tissue-based.

Chain of Corticotropin-releasing factor receptor 1 (Rattus norvegicus, UniProt P35353) (P35353 whole entry): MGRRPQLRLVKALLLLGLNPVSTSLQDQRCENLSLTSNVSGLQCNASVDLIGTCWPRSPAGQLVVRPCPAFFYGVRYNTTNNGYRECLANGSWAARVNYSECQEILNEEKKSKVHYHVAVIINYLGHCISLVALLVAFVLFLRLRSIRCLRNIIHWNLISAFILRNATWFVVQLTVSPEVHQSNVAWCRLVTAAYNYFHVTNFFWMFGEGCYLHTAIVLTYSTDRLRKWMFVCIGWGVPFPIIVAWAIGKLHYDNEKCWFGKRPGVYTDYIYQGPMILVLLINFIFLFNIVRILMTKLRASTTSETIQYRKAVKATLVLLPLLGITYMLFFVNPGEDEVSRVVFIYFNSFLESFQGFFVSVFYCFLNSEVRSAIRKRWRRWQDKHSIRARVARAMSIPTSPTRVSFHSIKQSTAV

For orientation: pKi means the Ki on a negative log10 scale, so that one unit is a factor of ten. Lower therefore signals a high Ki. Usually half-life stands for the time needed for the level to fall by half in the phase considered. One may read the Cmax as the highest concentration seen after dosing. As a reminder, the AUC(0-t) is exposure summed from dosing to a finite time, without extrapolation to infinity. Read a high AUC(0-t) as high exposure. One may read the Tmax as the time at which the peak concentration occurs. What is called clearance is the volume of plasma or blood freed of the substance per unit of time. Read a low clearance as inefficient removal. Broadly, the CL/F is clearance divided by bioavailability, as obtained after extravascular dosing. By bioavailability is commonly meant dose-corrected exposure relative to a reference, in per cent. Low values mean little systemic uptake, high ones much systemic uptake. Regarding `CCc1nc(-c2ccc(Cl)cc2Cl)c(CC)nc1NC(CC)CC`, the Kp in data set [1] and in data set [2] was 2.5 throughout. In data set [3], this compound gave a pKi of 8.39. Moreover, the half-life in [4] was 0.283 h; in data set [5], 4.2 min; in data set [12], 4.9 h; in data set [13], 4.9 h. The Cmax in data set [6] and in [7] was 627 ng/mL each time. The AUC(0-t) at 24 h in data set [8] and in data set [9] was 4310 ng·h/mL throughout. Moreover, the Tmax in data set [10] and in data set [11] was 1.3 h each time. For the same compound, in data set [14], the clearance was 16 mL/min/kg. For the same compound, the CL/F in data set [15] was 16 mL/min/kg. In addition, in data set [16], the Vd stood at 6.5 L/kg. In addition, the Vdss with Rattus norvegicus [17] turned out to be 6.5 L/kg. For the same compound, the bioavailability in data set [18] and in [19] was 83% in each case.
One may read the IC50 as the midpoint of a concentration-inhibition curve. Compound `CCCN(CCC)c1cc(C)nc2c(-c3cnc(N(C)C)cc3C)c(C)nn12` gave a negative logarithm of the Ki (pKi) in data set [20] of 8.42. The result in the data set with Rattus norvegicus [21], in the data set on Rattus norvegicus [22], in the data set on Rattus norvegicus [23] and in the data set with Rattus norvegicus [24] was Active. Moreover, the IC50 in the data set on Rattus norvegicus [25] turned out to be 0.074 µg/mL (≈ 0.194 µM). Besides, the ED50 with Rattus norvegicus [25] (po, read-out: ID50 (the source's name)) was 7.2 mg/kg.
With `CCC(CC)Oc1c(C)nc(-c2c(OC)cc(Cl)cc2OC)nc1OC`, in data set [26], the bioavailability is 6%.
As for `CCC(CC)Nc1nc(C)c(-c2ccc(OC(F)(F)F)cc2O[14CH3])nc1OC`, in [27], the Drug uptake result is on record as “Active”.
